# Compound activity: PubChem, several laboratories
# ALR H2O2 inh – blocks human ALR sulfhydryl oxidase activity; P55789; purified ALR, DTT oxidation, H2O2 HRP-luminol luminescence; inhibition, % (test concentration not listed); 3.8% of 290,000 active;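 active means mean replicate inhibition above about 79%, with every replicate also reaching it, limit read from the data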
# Target sequence (P55789 whole entry, looked up): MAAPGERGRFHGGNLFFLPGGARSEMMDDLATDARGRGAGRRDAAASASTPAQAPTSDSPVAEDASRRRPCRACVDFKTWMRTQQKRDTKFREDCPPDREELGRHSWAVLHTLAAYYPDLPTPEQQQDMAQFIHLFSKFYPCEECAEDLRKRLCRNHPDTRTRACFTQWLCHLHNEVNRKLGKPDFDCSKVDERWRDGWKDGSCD
# ATG4B inh – blocks human ATG4B protease cleavage of LC3 substrate. inhibition, % at 8.33 µM. 0.51% of 340,000 active. Q9Y4P1. ATG4B cleavage of LC3-PLA2, NBD-HPC fluorescence, 1 h; in the data active means inhibition above about 40%
# Calb FLC – C. albicans growth modulation with fluconazole | growth inhibition, % (no concentration beside the values) | 0.57% of 300,000 active | C. albicans CaCi-2 (fluconazole-resistant clinical isolate) + fluconazole, Alamar Blue growth, 48 h;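 active means growth inhibition above about 58% in most replicates, limit read from the data, passing the limit was not always enough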;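 further: all wells also contain fluconazole at 8 µg/ml as a sub-toxic cotreatment; 0% = median of DMSO wells and 100% = median of geldanamycin control wells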
# NALP3 yeast inh – inhibitors of NALP3 inflammasome in yeast; Yeast reconstituted NLRP3/ASC/caspase-1, beta-gal luminescence, 24 h; AID 2825; 0.39% of 330,000 active; inhibition, % at 10 µM;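 active means inhibition of 50% or more; inactive means inhibition below 50%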;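 further: plate controls were induced DMSO wells for no effect and uninduced yeast grown without galactose for full effect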
# NALP1 yeast inh – NALP1 inhibition; inhibition, % at 10 µM; S. cerevisiae NALP1/ASC/caspase-1 growth, X-gal OD620, 72 h; 0.61% of 280,000 active; in the data active means inhibition mostly above about 24%, no sharp cut-off; inactive means mostly below about 32%
# UCH37 DUB inh – inhibitors of human deubiquitinating enzyme UCH37; purified proteasome/UCH37, Ub-AMC cleavage fluorescence; inhibition, % (test concentration not listed); 0.33% of 330,000 active;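 active means mean inhibition over replicate wells above about 20%, limit read from the data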;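 further: 0% = compound-free wells with enzyme and 100% = wells lacking proteasome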
#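 Material: Human UCH37 enzyme supplied as purified proteasome complex | Schedule: 30 min preincubation with enzyme, 25 min cleavage at room temperature | Detection: AMC fluorescence 355/460 nm | Measure: % inhibition of Ub-AMC cleavage fluorescence | Controls: Wells without proteasome as full block, compound-free enzyme plus substrate as uninhibited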
# Active calls of the source: *; ? = inconclusive; nt = no result given. Hits are enriched below; roughly 4.8% of the tested compounds scored in any of these assays.
SMILES,ALR H2O2 inh,ATG4B inh,Calb FLC,NALP3 yeast inh,NALP1 yeast inh,UCH37 DUB inh
CC(C)c1ccc(CNc2ccc(N3CCOCC3)cc2)cc1,99*,-12,-3,32,2,-3
COc1cc(S(=O)(=O)N2CCOCC2)ccc1NC(=O)CSc1nnc(N)s1,-6,-15,-5,3,11,30*
COc1cc(C=NNc2nc3ccccc3[nH]2)cc(Br)c1OCC(=O)N(C)C,nt,nt,nt,nt,nt,-6
CC(=O)N1CCN(c2ccc(N)cc2)CC1,99*,-10,nt,11,nt,1
O=C(O)c1ccc(N2CCCCC2)cc1,-4,-8,-2,6,24,2
Cc1cc(O)c(C(C[N+](=O)[O-])c2ccc(Cl)cc2Cl)c(=O)o1 (stereo not given),8,4,?,12,-8,4
Cn1c(SCC(=O)Nc2ccccc2)nc(O)cc1=O,99*,2,7,11,1,6
CCOC(=O)Nc1ccc2c(c1)N(C(=O)N1CCN(C)CC1)c1ccccc1S2,98*,-4,-14,0,26,7
O=c1c(-c2ccc(O)cc2)coc2cc(OC3OC(CO)C(O)C(O)C3O)ccc12 (stereo not given),99*,0,1,-4,16,2
NC(=O)c1cc2cc(Cl)ccc2oc1=Nc1cccc(C(F)(F)F)c1,91*,-3,-1,19,31,1
CCOc1ccc(NC(c2ccccc2)P(=O)(OC)OC)cc1 (stereo not given),89*,-6,-7,12,16,2
Cc1cc(C)nc(SCC(=O)Nc2ccc(S(=O)(=O)Nc3ncccn3)cc2)n1,-10,11,15,8,14,2
COc1cccc(NC(=O)CSc2nnc(-c3ccco3)c(-c3ccco3)n2)c1,99*,14,-1,5,1,16
O=C1C2C3C=CC(C3)C2C(=O)N1c1cccc(N2C(=O)C3C4C=CC(C4)C3C2=O)n1 (stereo not given),-10,8,-6,-12,-11,0
CCc1sc(NC(C)=O)nc1-c1ccccc1,-15,4,?,10,22,-3
COc1cc(/C=N\NC(=O)c2ccc(Cn3cc(Br)c([N+](=O)[O-])n3)o2)cc(OC)c1O,100*,-13,3,-7,3,nt
CN(C)C=Nc1cc(=O)n(Cc2ccccc2)c(=O)n1C,nt,nt,nt,nt,nt,0
C(=NN=Cc1ccccn1)c1ccccn1,nt,nt,nt,nt,nt,1
Cc1ccc(CNS(=O)(=O)c2ccc3c(c2)NC(=O)CS3)cc1,7,-2,0,8,-4,4
Cc1ccc(C(=O)NC(C)C2CCCO2)o1 (stereo not given),-3,0,3,14,9,-1
NC1=NC[C@H](Cc2ccc(O)cc2)N1CCC12CC3CC(CC(C3)C1)C2,93*,-10,106*,12,nt,2
Fc1ccc(N2CCN(C(=S)NCC3CCCO3)CC2)cc1 (stereo not given),99*,-15,12,10,-16,2
O=C(NC(=S)Nc1ccc(O)cc1)c1cncc(Br)c1,99*,-14,1,19,nt,5
Cc1nnc(SCC(=O)Nc2ccc(N(C)C)cc2)n(N)c1=O,99*,-9,5,21,-2,1
CCN(CCCNC(=O)c1ccc(N2CCCC2=O)cc1)c1cccc(C)c1,90*,-3,0,14,6,2
SMILES,ALR H2O2 inh,ATG4B inh,Calb FLC,NALP3 yeast inh,NALP1 yeast inh,UCH37 DUB inh
O=S(=O)(c1ccccc1)C1(C2CC(c3ccccc3)=NO2)CC(O)C1 (stereo not given),nt,2,-13,0,30,28*
ON=C1CCSc2ccccc21,nt,nt,nt,nt,nt,4
Nc1ccc(OC(=O)Nc2ccc(O)cc2)cc1,99*,-6,10,4,-9,2
Cc1nn(-c2ccccc2)c(Cl)c1C=NNC(=O)CNc1n[nH]c(=O)[nH]c1=O,nt,nt,nt,nt,nt,-1
COc1cccc(-c2nc(CS(=O)(=O)CC(=O)Nc3ccccc3Br)c(C)o2)c1,94*,-1,-15,7,22,1
S=c1nccc(-c2cccs2)[nH]1,99*,-6,-6,-11,-26,8
CC(=NNC(=O)c1cc(C)oc1C)c1ccc2c(c1)OCO2,nt,nt,nt,nt,nt,2
